ChEMBL document CHEMBL1132324, “Structure-activity relationships in 1,4-benzodioxan-related compounds. 6. Role of the dioxane unit on selectivity for alpha(1)-adrenoreceptor subtypes” (J Med Chem, 1999)

What was measured:
[1] = target: D(2) dopamine receptor (Rattus norvegicus) (UniProt P61169); experiment: The binding affinity was evaluated on Dopamine receptor D2 expressed in rat striatum by using [3H]spiperone as radioligand; type: tissue-based
Outline: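 Rat striatum membranes in Tris-HCl with 10 μM pargyline, 0.1% ascorbic acid, 120 mM NaCl, 5 mM KCl, 2 mM CaCl2, 1 mM MgCl2. Incubated 15 min at 37 °C with 0.2–0.6 nM [3H]spiperone. Nonspecific binding with 1 μM (+)-butaclamol. Ki by Cheng-Prusoff. 2–3 experiments in triplicate.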

[2] = target: T1, 5-hydroxytryptamine receptor 1A (Homo sapiens) (UniProt P08908); experiment: The binding affinity was evaluated on cloned human 5-hydroxytryptamine 1A receptor expressed in HeLa cells by using DPAT as radioligand.; type: cell-based
T1 sequence (whole entry): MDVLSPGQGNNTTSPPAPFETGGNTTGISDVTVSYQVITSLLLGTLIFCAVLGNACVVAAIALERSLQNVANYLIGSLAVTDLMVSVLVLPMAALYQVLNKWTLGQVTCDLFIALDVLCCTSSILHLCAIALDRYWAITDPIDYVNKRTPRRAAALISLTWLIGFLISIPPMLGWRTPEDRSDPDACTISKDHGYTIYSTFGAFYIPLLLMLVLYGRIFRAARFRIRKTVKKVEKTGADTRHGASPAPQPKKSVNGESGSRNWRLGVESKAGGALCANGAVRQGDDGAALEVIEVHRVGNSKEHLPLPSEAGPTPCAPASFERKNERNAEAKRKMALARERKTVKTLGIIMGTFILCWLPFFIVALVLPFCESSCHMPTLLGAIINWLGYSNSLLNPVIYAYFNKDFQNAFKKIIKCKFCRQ
Outline: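 Membranes from HeLa cells stably expressing human 5-HT1A, in 50 mM Tris-HCl pH 7.4, 2.5 mM MgCl2, 10 μM pargyline. Nonspecific binding with 10 μM 5-HT. Filtration. Ki by Cheng-Prusoff. 2–3 experiments in triplicate.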

[3] = target: 5-hydroxytryptamine receptor 2A (Rattus norvegicus) (UniProt P14842); experiment: The binding affinity was evaluated on 5-hydroxytryptamine 2A receptor expressed in rat cortex by using [3H]ketanserin as radioligand.
5-hydroxytryptamine receptor 2A (Rattus norvegicus), sequence (P14842 whole entry): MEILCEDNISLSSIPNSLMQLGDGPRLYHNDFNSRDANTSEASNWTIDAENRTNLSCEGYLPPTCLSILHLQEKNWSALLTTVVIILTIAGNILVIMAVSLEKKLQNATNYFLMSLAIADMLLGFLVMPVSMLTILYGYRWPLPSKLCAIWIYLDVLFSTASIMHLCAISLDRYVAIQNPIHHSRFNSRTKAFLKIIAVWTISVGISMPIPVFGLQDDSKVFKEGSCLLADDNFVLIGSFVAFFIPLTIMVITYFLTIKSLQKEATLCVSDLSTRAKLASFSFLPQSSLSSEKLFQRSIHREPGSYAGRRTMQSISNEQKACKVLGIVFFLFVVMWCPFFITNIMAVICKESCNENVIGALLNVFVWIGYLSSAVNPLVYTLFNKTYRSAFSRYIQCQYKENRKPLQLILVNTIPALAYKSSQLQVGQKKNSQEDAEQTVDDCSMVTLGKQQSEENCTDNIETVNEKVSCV
Outline: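 Rat cerebral cortex membranes in Tris-HCl pH 7.4 with 10 μM pargyline and 0.1% ascorbic acid. Incubated 20 min at 37 °C with 0.7–1.3 nM [3H]ketanserin. Nonspecific binding with 2 μM ketanserin. Filtration and scintillation counting. Ki by Cheng-Prusoff. 2–3 experiments in triplicate.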

[4] = target: T2, Alpha-1A adrenergic receptor (Homo sapiens) (UniProt P35348); experiment: The binding affinity was evaluated on cloned human Alpha-1A adrenergic receptor expressed in chinese hamster ovary(CHO) cells by using [3H]prazosin as radioligand.; type: cell-based
T2 sequence (whole entry): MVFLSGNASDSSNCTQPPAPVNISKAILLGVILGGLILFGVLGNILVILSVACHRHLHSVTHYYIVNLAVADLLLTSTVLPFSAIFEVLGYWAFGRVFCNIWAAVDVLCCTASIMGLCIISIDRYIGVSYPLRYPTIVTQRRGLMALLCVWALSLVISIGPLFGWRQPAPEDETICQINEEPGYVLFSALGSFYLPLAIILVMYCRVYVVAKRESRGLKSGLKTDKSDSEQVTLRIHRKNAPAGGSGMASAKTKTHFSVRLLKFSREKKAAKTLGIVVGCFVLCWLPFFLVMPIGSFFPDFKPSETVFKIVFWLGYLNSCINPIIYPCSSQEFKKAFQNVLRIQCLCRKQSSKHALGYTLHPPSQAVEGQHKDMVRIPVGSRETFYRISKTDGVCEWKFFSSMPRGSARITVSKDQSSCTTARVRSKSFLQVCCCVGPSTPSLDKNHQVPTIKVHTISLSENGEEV
Outline: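 Membranes (30 μg protein) from CHO cells stably expressing each human α1 subtype, in 50 mM Tris-HCl pH 7.4. Incubated with 0.1–0.4 nM [3H]prazosin for 30 min at 25 °C, competitor 1 pM–10 μM. Nonspecific binding with 10 μM phentolamine. Ki by Cheng-Prusoff. 2–3 experiments in triplicate.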

[5] = target: T3, Alpha-1D adrenergic receptor (Rattus norvegicus) (UniProt P23944); experiment: Antagonist affinity was expressed as apparent pKb at Alpha-1D adrenergic receptor on isolated rat thoracic aorta (Alpha-1D); type: functional, tissue-based
T3 sequence (whole entry): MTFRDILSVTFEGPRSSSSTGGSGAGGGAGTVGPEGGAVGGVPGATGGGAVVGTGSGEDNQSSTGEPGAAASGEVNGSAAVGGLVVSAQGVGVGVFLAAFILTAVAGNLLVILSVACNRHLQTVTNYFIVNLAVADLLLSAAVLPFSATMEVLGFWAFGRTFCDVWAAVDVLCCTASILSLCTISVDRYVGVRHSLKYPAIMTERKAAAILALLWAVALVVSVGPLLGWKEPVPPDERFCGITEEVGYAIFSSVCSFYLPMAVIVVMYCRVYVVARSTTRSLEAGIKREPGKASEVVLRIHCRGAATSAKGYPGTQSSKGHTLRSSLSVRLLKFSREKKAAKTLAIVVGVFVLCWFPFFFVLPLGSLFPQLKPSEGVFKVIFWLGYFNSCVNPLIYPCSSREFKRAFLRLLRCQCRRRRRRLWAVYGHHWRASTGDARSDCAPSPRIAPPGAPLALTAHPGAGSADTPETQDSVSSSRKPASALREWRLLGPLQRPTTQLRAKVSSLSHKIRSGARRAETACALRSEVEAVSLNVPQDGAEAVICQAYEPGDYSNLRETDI
Outline: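 Helicoidal strips of rat thoracic aorta at 1 g tension, with 0.1 μM cocaine and 1 μM propranolol. After ≥1 h equilibration, cumulative (–)-noradrenaline curves at 30-min intervals; the third served as control. Antagonist equilibrated 30 min before the fourth curve. Apparent pKb from log(DR−1) − log[B], 2–3 antagonist concentrations, each tested four times.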

[6] = test system: Alpha-1B adrenergic receptor (Cavia porcellus); experiment: Antagonist affinity was expressed as apparent pKb at Alpha-1B adrenergic receptor on isolated Guinea pig spleen (Alpha-1B)

D(2) dopamine receptor (Rattus norvegicus), sequence (P61169 whole entry): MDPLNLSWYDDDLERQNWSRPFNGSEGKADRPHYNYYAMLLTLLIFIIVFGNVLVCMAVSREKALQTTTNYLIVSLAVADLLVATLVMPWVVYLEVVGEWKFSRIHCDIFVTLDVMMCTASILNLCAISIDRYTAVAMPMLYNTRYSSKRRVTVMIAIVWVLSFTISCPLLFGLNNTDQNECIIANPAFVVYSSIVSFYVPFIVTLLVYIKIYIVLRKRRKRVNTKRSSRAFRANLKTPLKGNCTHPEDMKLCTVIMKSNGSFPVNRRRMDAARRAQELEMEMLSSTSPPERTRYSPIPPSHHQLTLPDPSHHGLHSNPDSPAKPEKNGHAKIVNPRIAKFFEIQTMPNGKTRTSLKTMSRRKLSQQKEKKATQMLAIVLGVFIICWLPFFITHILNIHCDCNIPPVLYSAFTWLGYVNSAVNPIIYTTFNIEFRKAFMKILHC

pKi [1] | pKi [2] | pKi [3] | pKi [4] | pKb [5] | pKb [6] | SMILES
< 6 | 6.73 | 6.2 |  |  |  | COc1cccc(OC)c1OCCNCC1C(=O)c2ccccc2OC1c1ccccc1 (stereo not drawn)
< 6 | 6.84 | < 6 | 8.49 | 7.46 | 5.54 | COc1cccc(OC)c1OCCNCC1Oc2ccccc2CC1c1ccccc1 (stereo in doubt; 7)
 | 7.93 |  | 9.33 | 9.37 | 7.87 | COc1cccc(OC)c1OCCNCCOc1ccccc1OCc1ccccc1
